Assay results taken from ChEMBL document CHEMBL5247575 (J Med Chem, 2018).

test system: Acinetobacter baumannii; test: Synergistic antibacterial activity against Acinetobacter baumannii PR408 producing OXA-24/40 assessed as cefepime MIC at 4 ug/ml by broth microdilution method; format: functional; details: dose 4 µg/ml

| SMILES | MIC |
| --- | --- |
| N#C[C@@H]1CC[C@@H]2CN1C(=O)N2OS(=O)(=O)[O-].[Na+] | 8 µg/mL |

test system: Klebsiella pneumoniae; test: Synergistic antibacterial activity against Klebsiella pneumoniae 1084/1957 producing KPC-3 assessed as meropenem MIC at 4 ug/ml by broth microdilution method; format: functional; details: dose 4 µg/ml
How it was run: (§1)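 Broth microdilution per CLSI guidelines, using custom frozen panels. […] Each partner drug was also tested alone. MICs were run in triplicate and the modal value is reported.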

| SMILES | MIC |
| --- | --- |
| N#C[C@@H]1CC[C@@H]2CN1C(=O)N2OS(=O)(=O)[O-].[Na+] | ≤ 0.12 µg/mL |

test system: Pseudomonas aeruginosa; test: Synergistic antibacterial activity against Pseudomonas aeruginosa 776 assessed as meropenem MIC at 4 ug/ml by broth microdilution method; format: functional; details: dose 4 µg/ml

| SMILES | MIC |
| --- | --- |
| N#C[C@@H]1CC[C@@H]2CN1C(=O)N2OS(=O)(=O)[O-].[Na+] | 16 µg/mL |

test system: Escherichia coli; test: Synergistic antibacterial activity against Escherichia coli DH10B transfected with pBR322-catI-KPC-2 assessed as cefepime MIC at 8 ug/ml by broth microdilution method; format: functional; details: dose 8 µg/ml; how it was run: as §1

| SMILES | MIC |
| --- | --- |
| N#C[C@@H]1CC[C@@H]2CN1C(=O)N2OS(=O)(=O)[O-].[Na+] | ≤ 0.12 µg/mL |

test system: Klebsiella pneumoniae; test: Synergistic antibacterial activity against Klebsiella pneumoniae CAV 1636 producing OXA-181 assessed as meropenem MIC at 8 ug/ml by broth microdilution method; format: functional; details: dose 8 µg/ml

| SMILES | MIC |
| --- | --- |
| N#C[C@@H]1CC[C@@H]2CN1C(=O)N2OS(=O)(=O)[O-].[Na+] | ≤ 0.12 µg/mL |

test system: Klebsiella pneumoniae; test: Synergistic antibacterial activity against Klebsiella pneumoniae 977/1916 producing KPC-3 assessed as cefepime MIC at 4 ug/ml by broth microdilution method; format: functional; details: dose 4 µg/ml

| SMILES | MIC |
| --- | --- |
| N#C[C@@H]1CC[C@@H]2CN1C(=O)N2OS(=O)(=O)[O-].[Na+] | ≤ 0.12 µg/mL |

test system: Klebsiella pneumoniae; test: Synergistic antibacterial activity against Klebsiella pneumoniae 776/1742 producing KPC-2 assessed as cefepime MIC at 4 ug/ml by broth microdilution method; format: functional; details: dose 4 µg/ml

| SMILES | MIC |
| --- | --- |
| N#C[C@@H]1CC[C@@H]2CN1C(=O)N2OS(=O)(=O)[O-].[Na+] | 1 µg/mL |

test system: Acinetobacter baumannii; test: Synergistic antibacterial activity against Acinetobacter baumannii PR323 producing OXA-24/40 assessed as cefepime MIC at 8 ug/ml by broth microdilution method; format: functional; details: dose 8 µg/ml

| SMILES | MIC |
| --- | --- |
| N#C[C@@H]1CC[C@@H]2CN1C(=O)N2OS(=O)(=O)[O-].[Na+] | > 16 µg/mL |

test system: Pseudomonas aeruginosa; test: Synergistic antibacterial activity against Pseudomonas aeruginosa CL232 assessed as cefepime MIC at 8 ug/ml by broth microdilution method; format: functional; details: dose 8 µg/ml

| SMILES | MIC |
| --- | --- |
| N#C[C@@H]1CC[C@@H]2CN1C(=O)N2OS(=O)(=O)[O-].[Na+] | > 16 µg/mL |

test system: Klebsiella pneumoniae; test: Synergistic antibacterial activity against Klebsiella pneumoniae 1398/2291 producing KPC-3 assessed as cefepime MIC at 4 ug/ml by broth microdilution method; format: functional; details: dose 4 µg/ml; how it was run: as §1

| SMILES | MIC |
| --- | --- |
| N#C[C@@H]1CC[C@@H]2CN1C(=O)N2OS(=O)(=O)[O-].[Na+] | ≤ 0.12 µg/mL |

test system: Escherichia coli; test: Synergistic antibacterial activity against Escherichia coli DH10B transfected with pBR322-catI-KPC-2 assessed as meropenem MIC at 8 ug/ml by broth microdilution method; format: functional; details: dose 8 µg/ml; how it was run: as §1

| SMILES | MIC |
| --- | --- |
| N#C[C@@H]1CC[C@@H]2CN1C(=O)N2OS(=O)(=O)[O-].[Na+] | ≤ 0.12 µg/mL |

test system: Acinetobacter baumannii; test: Synergistic antibacterial activity against ADC deleted Acinetobacter baumannii transfected with pWH1266 OXA-23 assessed as cefepime MIC at 8 ug/ml by broth microdilution method; format: functional; details: dose 8 µg/ml

| SMILES | MIC |
| --- | --- |
| N#C[C@@H]1CC[C@@H]2CN1C(=O)N2OS(=O)(=O)[O-].[Na+] | 2 µg/mL |

test system: Klebsiella pneumoniae; test: Synergistic antibacterial activity against Klebsiella pneumoniae 1315/2198 producing KPC-3 assessed as cefepime MIC at 8 ug/ml by broth microdilution method; format: functional; details: dose 8 µg/ml; how it was run: as §1

| SMILES | MIC |
| --- | --- |
| N#C[C@@H]1CC[C@@H]2CN1C(=O)N2OS(=O)(=O)[O-].[Na+] | 0.25 µg/mL |

test system: Escherichia coli; test: Synergistic antibacterial activity against Escherichia coli DH10B transfected with pBC SK (-) KPC-2 assessed as cefepime MIC at 8 ug/ml by broth microdilution method; format: functional; details: dose 8 µg/ml

| SMILES | MIC |
| --- | --- |
| N#C[C@@H]1CC[C@@H]2CN1C(=O)N2OS(=O)(=O)[O-].[Na+] | ≤ 0.12 µg/mL |

test system: Klebsiella pneumoniae; test: Synergistic antibacterial activity against Klebsiella pneumoniae jefferson 1775 producing OXA-48 assessed as cefepime MIC at 8 ug/ml by broth microdilution method; format: functional; details: dose 8 µg/ml

| SMILES | MIC |
| --- | --- |
| N#C[C@@H]1CC[C@@H]2CN1C(=O)N2OS(=O)(=O)[O-].[Na+] | ≤ 0.12 µg/mL |

test system: Pseudomonas aeruginosa; test: Synergistic antibacterial activity against Pseudomonas aeruginosa 795 assessed as cefepime MIC at 8 ug/ml by broth microdilution method; format: functional; details: dose 8 µg/ml

| SMILES | MIC |
| --- | --- |
| N#C[C@@H]1CC[C@@H]2CN1C(=O)N2OS(=O)(=O)[O-].[Na+] | > 16 µg/mL |

test system: Acinetobacter baumannii; test: Synergistic antibacterial activity against Acinetobacter baumannii PR323 producing OXA-24/40 assessed as meropenem MIC at 8 ug/ml by broth microdilution method; format: functional; details: dose 8 µg/ml

| SMILES | MIC |
| --- | --- |
| N#C[C@@H]1CC[C@@H]2CN1C(=O)N2OS(=O)(=O)[O-].[Na+] | 16 µg/mL |

test system: Klebsiella pneumoniae; test: Synergistic antibacterial activity against Klebsiella pneumoniae 1398/2291 producing KPC-3 assessed as meropenem MIC at 8 ug/ml by broth microdilution method; format: functional; details: dose 8 µg/ml; how it was run: as §1

| SMILES | MIC |
| --- | --- |
| N#C[C@@H]1CC[C@@H]2CN1C(=O)N2OS(=O)(=O)[O-].[Na+] | ≤ 0.12 µg/mL |

test system: Escherichia coli; test: Synergistic antibacterial activity against Escherichia coli DH10B transfected with pBC SK (-) KPC-2 assessed as meropenem MIC at 8 ug/ml by broth microdilution method; format: functional; details: dose 8 µg/ml

| SMILES | MIC |
| --- | --- |
| N#C[C@@H]1CC[C@@H]2CN1C(=O)N2OS(=O)(=O)[O-].[Na+] | ≤ 0.12 µg/mL |

test system: Klebsiella pneumoniae; test: Synergistic antibacterial activity against Klebsiella pneumoniae 660/1568 producing KPC-3 assessed as cefepime MIC at 4 ug/ml by broth microdilution method; format: functional; details: dose 4 µg/ml; how it was run: as §1

| SMILES | MIC |
| --- | --- |
| N#C[C@@H]1CC[C@@H]2CN1C(=O)N2OS(=O)(=O)[O-].[Na+] | 0.25 µg/mL |
